Reference: ChEMBL document CHEMBL4689842, “EUbOPEN Chemogenomics Library wave 1” (2021)

How the values were obtained:
Format in all cases: toxicity, cell-based
[1] = test system: U2OS; experiment: Multiplex assay against U2OS; conditions: human
Summary of the method: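 Live cells carried four stains from seeding: Hoechst33342, BioTracker Green Microtubule Cytoskeleton Dye, MitoTracker Red and Annexin V Alexa Fluor 680. They were imaged on a CQ1 microscope at 37°C and 5% CO2 after compound addition. Using CellPathfinder machine-learning gating, cells were split into Hoechst high-intensity objects or normal cells, normal cells into healthy, pyknosed or fragmented nuclei, and pyknosed cells into mitotic or apoptotic; tubulin, mitochondrial-mass and membrane-permeability phenotypes are per cents of healthy-nucleus cells.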

[2] = test system: HEK-293T; experiment: Incucyte cell viability with HEK293T; conditions: human, 10 µM, compound concentration 10 uM; also: filed as whole numbers so only -1 and 0 and 1 occur
[3] = test system: U2OS; experiment: Incucyte cell viability with U2OS; conditions: human, 10 µM, compound concentration 10 uM; also: filed as whole numbers so only -1 and 0 and 1 occur
[4] = 24 h, 10 µM, compound concentration 10 uM, replicate 1
[5] = 24 h, 10 µM, compound concentration 10 uM, replicate 2
[6] = 48 h, 1 µM, compound concentration 1 uM, replicate 1
[7] = 48 h, 1 µM, compound concentration 1 uM, replicate 2
[8] = 48 h, 10 µM, compound concentration 10 uM, replicate 1
[9] = 48 h, 10 µM, compound concentration 10 uM, replicate 2
[10] = 6 h, replicate number 1, timepoint 6 hours
[11] = 12 h, replicate number 1, timepoint 12 hours
[12] = 18 h, replicate number 1, timepoint 18 hours
[13] = 24 h, replicate number 1, timepoint 24 hours

**Q.** Which “Population Mitochondria Different-Phenotype (%)” value [1, 4] does the source give for `COc1ccc(NS(=O)(=O)c2sc3ccc(Cl)cc3c2C)cc1N1CCNCC1.Cl` here?
**A.** 98%

**Q.** What about the “Population Mitotic Cells (%)” value [1, 4] of the same compound?
**A.** 38%

**Q.** And the “Population Normal (%)” value [1, 4]?
**A.** 92%

**Q.** And the “Population Pyknosed Nuclei (%)” value [1, 4]?
**A.** 31%

**Q.** And the “Population Tubulin-Different-Phenotype (%)” value [1, 4]?
**A.** 95%

**Q.** And the “Total Cell Count” value [1, 4]?
**A.** 200

**Q.** What about the “Population Apoptotic (%)” value [1, 5] of the same compound?
**A.** 68%

**Q.** And the “Population Fragmented Nuclei (%)” value [1, 5]?
**A.** 16%

**Q.** And the “Population Healthy Nuclei (%)” value [1, 5]?
**A.** 47%

**Q.** What about the “Population Hoechst High Intensity Objects (%)” value [1, 5] of the same compound?
**A.** 2%

**Q.** And the “Population Membrane Permeable-Phenotype (%)” value [1, 5]?
**A.** 55%

**Q.** And the “Population Mitochondria Different-Phenotype (%)” value [1, 5]?
**A.** 97%

**Q.** What about the “Population Mitotic Cells (%)” value [1, 5] of the same compound?
**A.** 32%

**Q.** What about the “Population Normal (%)” value [1, 5] of the same compound?
**A.** 97%

**Q.** What about the “Population Pyknosed Nuclei (%)” value [1, 5] of the same compound?
**A.** 35%

**Q.** And the “Population Tubulin-Different-Phenotype (%)” value [1, 5]?
**A.** 91%

**Q.** And the “Total Cell Count” value [1, 5]?
**A.** 51

**Q.** And the “Population Apoptotic (%)” value [1, 6]?
**A.** 36%

**Q.** And the “Population Fragmented Nuclei (%)” value [1, 6]?
**A.** 8%

**Q.** What about the “Population Healthy Nuclei (%)” value [1, 6] of the same compound?
**A.** 82%

**Q.** And the “Population Hoechst High Intensity Objects (%)” value [1, 6]?
**A.** 3%

**Q.** And the “Population Membrane Permeable-Phenotype (%)” value [1, 6]?
**A.** 3%

**Q.** And the “Population Mitochondria Different-Phenotype (%)” value [1, 6]?
**A.** 8%

**Q.** And the “Population Mitotic Cells (%)” value [1, 6]?
**A.** 64%

**Q.** And the “Population Pyknosed Nuclei (%)” value [1, 6]?
**A.** 9%

**Q.** What about the “Population Tubulin-Different-Phenotype (%)” value [1, 6] of the same compound?
**A.** 6%

**Q.** And the “Total Cell Count” value [1, 6]?
**A.** 178

**Q.** And the “Population Apoptotic (%)” value [1, 7]?
**A.** 22%

**Q.** What about the “Population Fragmented Nuclei (%)” value [1, 7] of the same compound?
**A.** 13%

**Q.** And the “Population Healthy Nuclei (%)” value [1, 7]?
**A.** 73%

**Q.** What about the “Population Hoechst High Intensity Objects (%)” value [1, 7] of the same compound?
**A.** 4%

**Q.** What about the “Population Membrane Permeable-Phenotype (%)” value [1, 7] of the same compound?
**A.** 7%

**Q.** And the “Population Mitochondria Different-Phenotype (%)” value [1, 7]?
**A.** 20%

**Q.** And the “Population Mitotic Cells (%)” value [1, 7]?
**A.** 77%

**Q.** And the “Population Normal (%)” value [1, 7]?
**A.** 96%

**Q.** What about the “Population Pyknosed Nuclei (%)” value [1, 7] of the same compound?
**A.** 12%

**Q.** And the “Population Tubulin-Different-Phenotype (%)” value [1, 7]?
**A.** 11%

**Q.** What about the “Total Cell Count” value [1, 7] of the same compound?
**A.** 73

**Q.** And the “Population Apoptotic (%)” value [1, 8]?
**A.** 73%

**Q.** What about the “Population Fragmented Nuclei (%)” value [1, 8] of the same compound?
**A.** 20%

**Q.** And the “Population Healthy Nuclei (%)” value [1, 8]?
**A.** 37%

**Q.** And the “Population Hoechst High Intensity Objects (%)” value [1, 8]?
**A.** 12%

**Q.** And the “Population Membrane Permeable-Phenotype (%)” value [1, 8]?
**A.** 46%

**Q.** What about the “Population Mitochondria Different-Phenotype (%)” value [1, 8] of the same compound?
**A.** 94%

**Q.** What about the “Population Mitotic Cells (%)” value [1, 8] of the same compound?
**A.** 26%

**Q.** And the “Population Normal (%)” value [1, 8]?
**A.** 87%

**Q.** And the “Population Pyknosed Nuclei (%)” value [1, 8]?
**A.** 41%

**Q.** What about the “Population Tubulin-Different-Phenotype (%)” value [1, 8] of the same compound?
**A.** 98%

**Q.** And the “Total Cell Count” value [1, 8]?
**A.** 281

**Q.** And the “Population Apoptotic (%)” value [1, 9]?
**A.** 68%

**Q.** And the “Population Fragmented Nuclei (%)” value [1, 9]?
**A.** 17%

**Q.** What about the “Population Healthy Nuclei (%)” value [1, 9] of the same compound?
**A.** 56%

**Q.** And the “Population Hoechst High Intensity Objects (%)” value [1, 9]?
**A.** 6%

**Q.** And the “Population Membrane Permeable-Phenotype (%)” value [1, 9]?
**A.** 56%

**Q.** What about the “Population Mitochondria Different-Phenotype (%)” value [1, 9] of the same compound?
**A.** 93%

**Q.** What about the “Population Mitotic Cells (%)” value [1, 9] of the same compound?
**A.** 31%

**Q.** And the “Population Normal (%)” value [1, 9]?
**A.** 93%

**Q.** And the “Population Pyknosed Nuclei (%)” value [1, 9]?
**A.** 26%

**Q.** And the “Population Tubulin-Different-Phenotype (%)” value [1, 9]?
**A.** 82%

**Q.** What about the “Total Cell Count” value [1, 9] of the same compound?
**A.** 75

**Q.** What about the “Growth Rate” value ([2]; 0 h, replicate number 2, timepoint 0 hours) of the same compound?
**A.** 1

**Q.** And the “Growth Rate” value [2, 10]?
**A.** 0

**Q.** And the “Growth Rate” value [2, 11]?
**A.** 0

**Q.** What about the “Growth Rate” value [2, 12] of the same compound?
**A.** 0

**Q.** And the “Growth Rate” value [2, 13]?
**A.** 0

**Q.** And the “Growth Rate” value [3, 10]?
**A.** 0

**Q.** And the “Growth Rate” value [3, 11]?
**A.** 0

**Q.** And the “Growth Rate” value [3, 12]?
**A.** 0

**Q.** What about the “Growth Rate” value [3, 13] of the same compound?
**A.** 0
